Laboratory results published in ChEMBL document CHEMBL1122756, “Synthesis of (E)-5-(3,3,3-trifluoro-1-propenyl)-2'-deoxyuridine and related analogues: potent and unusually selective antiviral activity of (E)-5-(3,3,3-trifluoro-1-propenyl)-2'-deoxyuridine against herpes simplex virus type 1” (1984).
In brackets after ≈: the same amount, converted by molar mass.

Columns and labels:
[1] = tested on: Human alphaherpesvirus 1; test: Compound was evaluated for antiviral activity against HSV-1(TK-, strain B2006); type: functional
Method in brief: (§1)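 Herpes stocks grown in primary rabbit kidney (PRK) cells. Confluent PRK cultures were inoculated at 0.03 pfu/cell, and the compound's effect on virus multiplication was measured. The readout is ID99, the concentration that cuts viral yield by 99%.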

[2] = tested on: Human alphaherpesvirus 1; test: Compound was evaluated for antiviral activity against HSV-1(strain KOS); type: functional; method in brief: as §1
[3] = tested on: Human alphaherpesvirus 2; test: Compound was evaluated for antiviral activity against HSV-2(strain G); type: functional; method in brief: as §1
[4] = organism: Oryctolagus cuniculus; test: Concentration of compound required to inhibit [methyl-3H]dThd incorporation into host cell DNA by 50% in primary rabbit kidney cell cultures; type: functional; details: read-out: ID50 (the source's name)
Method in brief: (§2)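 Uptake of radiolabel into DNA was measured in PRK cultures. Input per 10^5 cells was 6 pmol (0.25 µCi) of [1',2'-3H]dUrd for the dUrd line, or 10 pmol (0.38 µCi) of [methyl-3H]dThd for the dThd line. The value is the concentration giving 50% inhibition of incorporation.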

[5] = organism: Oryctolagus cuniculus; test: Concentration of compound required to inhibit [1',2'-3H]dUrd incorporation into host cell DNA by 50% in primary rabbit kidney cell cultures; type: functional; details: read-out: ID50 (the source's name); method in brief: as §2
[6] = tested on: Vaccinia virus; test: Compound was evaluated for its antiviral activity against vaccinia; type: functional, Orthopoxvirus vaccinia
[7] = tested on: Vaccinia virus; test: Compound was evaluated for antiviral activity against vaccinia; type: functional, Orthopoxvirus vaccinia

O=c1[nH]c(=O)n([C@H]2C[C@H](O)[C@@H](CO)O2)cc1/C=C/Br [BRIVUDINE] was tested, and the ID99 [1] was >100 µg/mL, the ID99 [2] was 0.008 µg/mL and the ID99 [3] was 3 µg/mL. For the same molecule, the IC50 [4] was 70 µg/mL (≈ 210 µM), the IC50 [5] was 20 µg/mL (≈ 60 µM) and the ID99 [6] was 22 µg/mL.
For O=c1[nH]c(=O)n([C@H]2C[C@H](O)[C@@H](CO)O2)cc1/C=C/C(F)(F)F, the ID99 [1] was >100 µg/mL, the ID99 [2] was 0.03 µg/mL and the ID99 [3] was 100 µg/mL. The IC50 [4] was 300 µg/mL (≈ 931 µM), the IC50 [5] was 150 µg/mL (≈ 465 µM) and the ID99 [7] was >100 µg/mL.
With C/C=C/c1cn([C@H]2C[C@H](O)[C@@H](CO)O2)c(=O)[nH]c1=O the ID99 [1] was >100 µg/mL, the ID99 [2] was 0.15 µg/mL and the ID99 [3] was 18 µg/mL. The IC50 [4] was 25 µg/mL (≈ 93.2 µM), the IC50 [5] was 40 µg/mL (≈ 149 µM) and the ID99 [7] was >100 µg/mL.
In the case of O=c1[nH]c(=O)n([C@H]2C[C@H](O)[C@@H](CO)O2)cc1I [IDOXURIDINE], the ID99 [1] is reported as >100 µg/mL, the ID99 [2] is reported as 0.1 µg/mL and the ID99 [3] is reported as 0.8 µg/mL. The IC50 [4] was 1 µg/mL (≈ 2.82 µM), the IC50 [5] was 0.25 µg/mL (≈ 0.706 µM) and the ID99 [7] was 0.25 µg/mL.
Molecule O=c1[nH]c(=O)n([C@H]2C[C@H](O)[C@@H](CO)O2)cc1C(F)(F)F [TRIFLURIDINE] has an ID99 [1] of 0.4 µg/mL, an ID99 [2] of 0.7 µg/mL and an ID99 [3] of 1.2 µg/mL. The IC50 [4] was 20 µg/mL (≈ 67.5 µM), the IC50 [5] was 0.01 µg/mL (≈ 0.0338 µM) and the ID99 [7] was 0.12 µg/mL.
